Assay results from ChEMBL document CHEMBL3297649, “Structure-activity relationships of privileged structures lead to the discovery of novel biased ligands at the dopamine D₂ receptor” (J Med Chem, 2014).
Activity calls are given as the source filed them. The calls are words filed in the database; no cut-off is given here.

How the values were obtained:
[1] = molecular target: T1, D(2) dopamine receptor (Homo sapiens, UniProt P14416); assay: Displacement of [3H]spiperone from human D2L receptor expressed in FlpIn CHO cell membrane after 3 hrs by liquid scintillation counting analysis; format: cell membranes
Summary of the method: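 Membranes from D2L FlpIn CHO cells, 3 μg, with 0.05 nM [3H]spiperone, 100 μM GppNHp and varied competitor in 20 mM HEPES, 100 mM NaCl, 6 mM MgCl2, 1 mM EGTA, 1 mM EDTA, pH 7.4, 3 h at 37 °C. Filtered on GF/B, washed in ice-cold saline, counted by liquid scintillation. Three experiments in duplicate.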

[2] = molecular target: T1, D(2) dopamine receptor; assay: Agonist activity at human D2L receptor expressed in FlpIn CHO cells assessed as induction of ERK1/2 phosphorylation at 10 uM by AlphaScreen assay; format: cell-based
Summary of the method: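 Time-course ERK1/2 phosphorylation screen at 10 μM in FlpIn CHO cells stably expressing human D2L, seeded 50 000 cells/well, serum-starved overnight. Compounds applied at 37 °C over a time course to find peak stimulation time. Stimulation stopped by SureFire lysis, 5 min shaking at room temperature, lysate read by AlphaScreen.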

[3] = molecular target: T1, D(2) dopamine receptor; assay: Competitive antagonist activity at human D2L receptor expressed in FlpIn CHO cells assessed as inhibition of dopamine-induced ERK1/2 phosphorylation treated for 30 mins prior to dopamine stimulation for 5 mins by AlphaScreen assay; format: cell-based
Summary of the method: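 Human D2L FlpIn CHO cells serum-starved overnight. Inhibitor at a range of dilutions for 30 min at 37 °C, then 10 nM dopamine for 5 min. Lysed; phospho-ERK1/2 detected by AlphaScreen. pIC50 taken from inhibition curves; three to four experiments in duplicate.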

[4] = Retention time of the compound by HPLC analysis; format: physicochemical
Summary of the method: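 Reverse-phase C8 column, 0.1% TFA/water vs 0.1% TFA/80% MeOH; 100% A 10 min, 80% B over 2 min, back to 100% A over 10 min; 1 mL/min, detection at 214 nm.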

[5] = molecular target: T1, D(2) dopamine receptor; assay: Partial agonist activity at human D2L receptor expressed in FlpIn CHO cells assessed as induction of ERK1/2 phosphorylation by AlphaScreen assay relative to dopamine; format: cell-based
Summary of the method: (§1)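 Stable human D2L FlpIn CHO cells serum-starved overnight, then given concentration series of agonist at 37 °C for 5–10 min, the per-compound peak time from time-course runs. Lysed with SureFire buffer and pERK1/2 detected by AlphaScreen. Three-parameter logistic fit gives pEC50; Emax as % of maximal dopamine response. Three to four experiments in duplicate.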

[6] = molecular target: T1, D(2) dopamine receptor; assay: Partial agonist activity at human D2L receptor expressed in FlpIn CHO cells assessed as induction of ERK1/2 phosphorylation by AlphaScreen assay; format: cell-based; summary of the method: as §1
[7] = molecular target: T1, D(2) dopamine receptor; settings: CHO
[8] = molecular target: T1, D(2) dopamine receptor; assay: Agonist activity at human D2L receptor expressed in FlpIn CHO cells assessed as inhibition of forskolin-stimulated cAMP production treated for 30 mins by AlphaScreen assay relative to dopamine; format: functional, cell-based
Summary of the method: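 D2L-expressing FlpIn CHO cells grown overnight, then preincubated 45 min in HBSS stimulation buffer (1 mg/mL BSA, 0.5 mM IBMX, 5 mM HEPES, pH 7.4). Agonist and 300 nM forskolin added together for 30 min at 37 °C. Stopped with ice-cold ethanol, dried, lysed in detection buffer; cAMP measured by AlphaScreen. Operational-model fit gives log(τ/KA); n = 4.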

[9] = molecular target: T1, D(2) dopamine receptor; settings: CHO; remark: listed apart in the source
[10] = molecular target: T1, D(2) dopamine receptor; settings: CHO; remark: listed apart in the source
[11] = molecular target: T1, D(2) dopamine receptor; settings: CHO; remark: listed apart in the source
[12] = molecular target: T1, D(2) dopamine receptor; assay: Agonist activity at human D2L receptor expressed in FlpIn CHO cells assessed as induction of ERK1/2 phosphorylation by AlphaScreen assay relative to dopamine; format: cell-based
Summary of the method: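 FlpIn CHO cells stably expressing human D2L receptor, seeded at 50 000 cells/well, serum-starved overnight. Ligands added at 37 °C for 5−10 min, time set per ligand from prior time-course runs. Lysed in SureFire buffer; phospho-ERK1/2 read by AlphaScreen. Curves fitted to three-parameter logistic; Emax as % of dopamine maximum. Three to four experiments in duplicate.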

[13] = molecular target: T1, D(2) dopamine receptor; assay: Agonist activity at human D2L receptor expressed in FlpIn CHO cells assessed as inhibition of forskolin-stimulated cAMP production treated for 30 mins by AlphaScreen assay; format: functional, cell-based
[14] = molecular target: T1, D(2) dopamine receptor; assay: Agonist activity at human D2L receptor expressed in FlpIn CHO cells assessed as induction of ERK1/2 phosphorylation by AlphaScreen assay; format: cell-based
[15] = molecular target: T1, D(2) dopamine receptor; settings: CHO, at 10 µM
[16] = molecular target: T1, D(2) dopamine receptor; assay: Antagonist activity at human D2L receptor expressed in FlpIn CHO cells assessed as inhibition of dopamine-induced ERK1/2 phosphorylation treated for 30 mins prior to dopamine stimulation for 5 mins by AlphaScreen assay; format: cell-based
Summary of the method: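 D2L-FlpIn CHO cells serum-starved overnight. Compound serial dilutions preincubated 30 min at 37 °C, then 10 nM dopamine added for 5 min. Lysed in SureFire buffer, pERK1/2 read by AlphaScreen. pIC50 is the mean of three to four separate experiments run in duplicate.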

T1 sequence (P14416 whole entry): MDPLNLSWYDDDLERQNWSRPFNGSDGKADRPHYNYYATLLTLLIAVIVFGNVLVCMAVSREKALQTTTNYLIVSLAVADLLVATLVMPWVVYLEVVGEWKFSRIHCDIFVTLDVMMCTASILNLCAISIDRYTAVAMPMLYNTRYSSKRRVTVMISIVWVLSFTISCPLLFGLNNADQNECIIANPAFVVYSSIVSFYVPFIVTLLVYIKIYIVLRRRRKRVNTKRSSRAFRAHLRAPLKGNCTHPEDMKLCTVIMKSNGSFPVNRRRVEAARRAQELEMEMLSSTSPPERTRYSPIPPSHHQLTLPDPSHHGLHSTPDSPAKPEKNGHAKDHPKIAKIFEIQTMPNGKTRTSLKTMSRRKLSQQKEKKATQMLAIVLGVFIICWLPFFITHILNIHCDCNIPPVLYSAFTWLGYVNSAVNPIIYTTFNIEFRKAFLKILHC

Work on `Clc1cccc(N2CCNCC2)c1Cl` yielded a Ki [1] of 1160 nM.

In the case of `CC(C)(C)OC(=O)NCCCN1CCC(O)(c2ccc(Cl)cc2)CC1`, the Ki [1] is reported as 1350 nM and the Activity [2] is reported as “inactive”.

In the case of `CC(C)(C)OC(=O)NCCCCCN1CCC(O)(c2ccc(Cl)cc2)CC1`, the Ki [1] is reported as 2050 nM and the Activity [2] is reported as “inactive”.

In the case of `COc1ccccc1N1CCN(CCNC(=O)c2sc3nc(OC)c(Cl)c(C)c3c2N)CC1`, the Kb [3] is reported as 355 nM, the pKb [3] is reported as 6.45 and the Ki [1] is reported as 48.3 nM.

With `COc1ccccc1N1CCN(CCCCNC(=O)c2sc3nc(OC)c(Cl)c(C)c3c2N)CC1` the Kb [3] was 490 nM, the pKb [3] was 6.31 and the Retention_time [4] was 9.3 min. The Ki [1] was 6.3 nM.

In the case of `CC(C)(C)OC(=O)NCCN1CCC(O)(c2ccc(Cl)cc2)CC1`, the Retention_time [4] is reported as 7.68 min, the Ki [1] is reported as 2750 nM and the Activity [2] is reported as “inactive”.

In the case of `COc1ccccc1N1CCN(CCCNC(=O)OC(C)(C)C)CC1`, the Emax [5] is reported as 31%, the EC50 [6] is reported as 0.39 nM and the Retention_time [4] is reported as 7.74 min. The Ki [1] was 16.1 nM and the Activity [2] was “inactive”.

In the case of `COc1ccccc1N1CCN(CCCCCNC(=O)c2sc3nc(C)cc(C)c3c2N)CC1`, the log(activity) [7] is reported as -0.42, the Emax [8] is reported as 33% and the pKA [9] is reported as 8.84. It also gave a Retention_time [4] of 8.89 min and a Ki [1] of 9.1 nM.

`Cc1cc(C)c2c(N)c(C(=O)NCCN3CCC(O)(c4ccc(Cl)cc4)CC3)sc2n1` gave a Retention_time [4] of 8.06 min and a Ki [1] of 910 nM.

`Cc1cc(C)c2c(N)c(C(=O)NCCCN3CCC(O)(c4ccc(Cl)cc4)CC3)sc2n1` showed a Ki [1] of 1700 nM.

For `NCCc1ccc(O)c(O)c1`, the log(activity) [10] was 0.79 and the pKA [11] was 7.98.

For `COc1ccccc1N1CCN(CCCCCNC(=O)OC(C)(C)C)CC1`, the log(activity) [7] was 0.19, the Emax [5] was 19% and the log(activity) [10] was -0.67. For the same compound, the EC50 [6] was 1.43 nM, the pKA [9] was 7.06 and the Retention_time [4] was 10.43 min. The pKA [11] was 8.77, the Ki [1] was 12.1 nM and the Activity [2] was “inactive”.

Work on `Cc1cc(C)c2c(N)c(C(=O)NCCCCCCN3CCC(O)(c4ccc(Cl)cc4)CC3)sc2n1` yielded a Retention_time [4] of 8.39 min and a Ki [1] of 975 nM.

Work on `COc1ccccc1N1CCN(CCCNC(=O)c2sc3nc(OC)c(Cl)c(C)c3c2N)CC1` yielded a Kb [3] of 741 nM, a pKb [3] of 6.13 and a Ki [1] of 19.5 nM.

`CC(C)(C)OC(=O)NCCCCCN1CCN(c2cccc(Cl)c2Cl)CC1` showed a log(activity) [7] of 0.43, a log(activity) [10] of -0.51 and a pKA [9] of 7.73. The Retention_time [4] was 10.43 min, the pKA [11] was 7.14 and the Ki [1] was 42.6 nM.

`Cc1cc(C)c2c(N)c(C(=O)NCCCCCN3CCN(c4cccc(Cl)c4Cl)CC3)sc2n1` showed an Emax [12] of 13%, a log(activity) [7] of -0.06 and an EC50 [13] of 0.3 nM. It also gave an Emax [8] of 50%, a log(activity) [10] of -0.78 and a pKA [9] of 9. The EC50 [14] was 13.2 nM, the Retention_time [4] was 10.13 min and the pKA [11] was 7.9. For the same compound, the Ki [1] was 11.2 nM.

For `COc1ccccc1N1CCNCC1`, the Kb [3] was 479 nM, the pKb [3] was 6.32 and the inhibition [15] was “Active”. It also gave an IC50 [16] of over 1000 nM, a pIC50 ([16]; cho) of under 6 and a Ki [1] of 4110 nM.

With `CC(C)(C)OC(=O)NCCCCCCN1CCC(O)(c2ccc(Cl)cc2)CC1` the Retention_time [4] was 8.77 min, the Ki [1] was 902 nM and the Activity [2] was “inactive”.

In the case of `CC(C)(C)OC(=O)NCCCCN1CCC(O)(c2ccc(Cl)cc2)CC1`, the Ki [1] is reported as 2110 nM and the Activity [2] is reported as “inactive”.

In the case of `COc1ccccc1N1CCN(CCCCCCNC(=O)OC(C)(C)C)CC1`, the inhibition [15] is reported as “Active”, the IC50 [16] is reported as 3.98 nM and the Ki [1] is reported as 74.8 nM.

`Cc1cc(C)c2c(N)c(C(=O)NCCCCN3CCC(O)(c4ccc(Cl)cc4)CC3)sc2n1` gave a Ki [1] of 2250 nM.

Work on `COc1ccccc1N1CCN(CCCCCCNC(=O)c2sc3nc(OC)c(Cl)c(C)c3c2N)CC1` yielded an Emax [5] of 14%, an EC50 [6] of 5.49 nM and a Ki [1] of 0.6 nM.

With `Cc1cc(C)c2c(N)c(C(=O)NCCCCCN3CCC(O)(c4ccc(Cl)cc4)CC3)sc2n1` the Ki [1] was 1980 nM.

Compound `COc1nc2sc(C(=O)NCCCCCN3CCN(c4cccc(Cl)c4Cl)CC3)c(N)c2c(C)c1Cl` has an Emax [12] of 17%, a log(activity) [7] of 0.28 and an Emax [8] of 71%. It also gave a log(activity) [10] of -0.65, a Ka [9] of 58.9 nM and a pKA [9] of 6.89. For the same compound, the EC50 [14] was 87.6 nM, the Retention_time [4] was 11.66 min and the pKA [11] was 7.1. It also gave a Ki [1] of 15.5 nM.

Work on `OC1(c2ccc(Cl)cc2)CCNCC1` yielded a Ki [1] of 9090 nM.

With `COc1ccccc1N1CCN(CCCCNC(=O)OC(C)(C)C)CC1` the Emax [5] was 13%, the EC50 [6] was 0.6 nM and the Ki [1] was 18.9 nM. The Activity [2] was “inactive”.

`COc1ccccc1N1CCN(CCCCCNC(=O)c2sc3nc(OC)c(Cl)c(C)c3c2N)CC1` gave a log(activity) [7] of -0.26, an Emax [5] of 17% and a log(activity) [10] of -0.65. For the same compound, the EC50 [6] was 2.69 nM, the pKA [9] was 7.47 and the Retention_time [4] was 9.84 min. For the same compound, the pKA [11] was 8.86 and the Ki [1] was 3.5 nM.
